Tcruzi prolif: T. cruzi intracellular proliferation inhibitors, primary screen, cell-based, beta-gal Tulahuen parasites, NIH3T3 host, luminescence. T. cruzi beta-gal in NIH3T3, GalScreen luminescence, 90 h. inhibition, % at 8.34 µM. 77,000 compounds, 5.9% hits. AID 624255, 2012;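 active means mean inhibition above about 93%, with at least 55% of replicates each passing it, limit read from the data, passing the limit was not always enough; inconclusive means only one of those two conditions holds; inactive means neither condition holds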
KDM4C inh: inhibitors of GASC-1 (KDM4C) histone demethylase, primary screen, biochemical, single concentration HTS | Lysine-specific demethylase 4C (Homo sapiens), Q9H3R0 | GST-KDM4C 2-372, H3K9me3 peptide, LANCE TR-FRET | inhibition, % at 12.5 µM | 96,000 compounds, 0.15% hits;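 active means mean replicate inhibition above about 25%, with at least 55% of replicates also reaching it, limit read from the data, passing the limit was not always enough; inconclusive means only one of those two conditions met; inactive means neither condition met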
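Test system: N-terminal GST-fused human GASC-1 (KDM4C) fragment, residues 2-372; quantity: GASC-1 enzyme at 10 nM final in reaction; dosing: single dose; schedule: 30 min demethylation and 1 h detection at room temperature; signal: LANCE TR-FRET, excitation 340 nm, emissions 618 and 671 nm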
IDH1 R132H inh: inhibitors of IDH1 R132H reductase, primary screen, biochemical, plate reader, single point; inhibition, % at 10 µM; Isocitrate dehydrogenase [NADP] cytoplasmic (Homo sapiens), O75874; diaphorase/resazurin fluorescence, 60 min; AID 624101, 2012; 70,000 compounds, 0.18% hits; in the data active means inhibition above about 34%; inconclusive means no clear call, values can overlap the other calls; inactive means below about 11%;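 further: 0% = DMSO and 100% = no enzyme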
Target sequence (O75874 whole entry R132H): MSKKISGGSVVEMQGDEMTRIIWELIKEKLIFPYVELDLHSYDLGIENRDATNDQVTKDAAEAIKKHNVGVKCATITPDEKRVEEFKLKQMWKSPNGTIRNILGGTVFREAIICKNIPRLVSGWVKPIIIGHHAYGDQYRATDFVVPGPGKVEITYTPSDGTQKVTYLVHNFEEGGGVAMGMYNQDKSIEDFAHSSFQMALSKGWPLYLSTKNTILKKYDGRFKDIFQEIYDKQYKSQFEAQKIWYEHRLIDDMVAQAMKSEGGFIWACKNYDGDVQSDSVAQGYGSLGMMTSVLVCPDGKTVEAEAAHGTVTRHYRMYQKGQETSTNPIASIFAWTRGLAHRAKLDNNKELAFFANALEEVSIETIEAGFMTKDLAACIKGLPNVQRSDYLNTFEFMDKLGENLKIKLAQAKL
The depositor's hits bear a star; ? = inconclusive; nt = no result given. This excerpt belongs to a sample that is enriched for hits.

SMILES | Tcruzi prolif | KDM4C inh | IDH1 R132H inh
COc1cccc(S(=O)(=O)Nc2ccc3c(c2)[C@H]2C[C@@H](CC(=O)O)O[C@H](CO)[C@H]2O3)c1 | 14.4 | 38.5* | 72.2*
C[C@H]1CN([C@@H](C)CO)C(=O)c2cccc(NC(=O)c3nc4ccccc4s3)c2O[C@H]1CN(C)Cc1ccc(C(=O)Nc2ccccc2N)cc1 | 97.2* | -1.2 | nt
COc1ccc(OC)c(S(=O)(=O)Nc2cc([N+](=O)[O-])ccc2C)c1 | nt | nt | -1.3
COc1ccccc1-c1cnc2c(c1)C(=O)N([C@H](C)CO)C[C@@H](C)[C@H](CN(C)C)O2 | nt | 32.7* | 16.5
C/C=C/c1ccc([C@H]2[C@@H](CO)N3CCCCN(S(=O)(=O)c4ccc(OC)cc4)C[C@H]23)cc1 | 85.3 | 12.7 | nt
C[C@@H]1CCCCO[C@H](CN(C)Cc2ccc3c(c2)OCO3)[C@@H](C)CN([C@@H](C)CO)C(=O)c2cc(NC(=O)Nc3ccccc3)ccc2O1 | 68.4 | -0.7 | -1.9
C[C@@H]1CN([C@@H](C)CO)C(=O)Cc2cc(NS(=O)(=O)c3ccc(F)cc3)ccc2O[C@@H]1CN(C)C(=O)Nc1ccc(F)cc1 | -17.2 | -2.0 | nt
O=C(C[C@@H]1CC[C@H]2[C@@H](COC[C@H](O)CN2C(=O)Nc2cccc(F)c2)O1)NCc1ccccc1F | -6.9 | -0.6 | nt
O=C(Nc1cc(F)ccc1F)N1CCCCN2[C@H](C1)[C@@H](c1ccc(-c3ccncc3)cc1)[C@@H]2CO | 93.9 | -0.1 | nt
CC(C)CC1NC(=O)C(C)NC1=O (stereo unspecified) | nt | nt | 0.0
CN(c1cccc(NC(=O)c2ccc(NS(=O)(=O)c3ccccc3)cc2)c1)S(C)(=O)=O | nt | nt | 0.1
O=C(NO)c1cccc(C(=O)N/N=C/c2cccs2)c1 | nt | nt | -0.5
COc1ccc(-c2nc3cc(C(C)C)ccc3o2)cc1NC(=O)COc1ccccc1C | nt | nt | 0.4
N#C[C@H]1[C@@H](c2ccccc2)[C@@H](CO)N1S(=O)(=O)c1cccc(F)c1 | -25.7 | 0.2 | 0.9
CCN(CC)CCNc1ncnc(N)c1[N+](=O)[O-] | nt | nt | 0.4
COC(=O)C[C@@H]1C[C@H]2c3cc(N(C)C)ccc3O[C@H]2[C@@H](CO)O1 | 49.9 | nt | -1.5
C[C@@H]1CN([C@H](C)CO)S(=O)(=O)c2ccc(C#CC3CCCC3)cc2O[C@H]1CN(C)Cc1cncnc1 | nt | 17.8 | -0.5
COc1ccc(-c2ccc3c(c2)O[C@H](CN(C)C(=O)c2ccccc2F)[C@H](C)CN([C@H](C)CO)S3(=O)=O)cc1 | 46.3 | 45.4* | ?
COc1ccc(C#Cc2cnc3c(c2)C(=O)N([C@H](C)CO)C[C@H](C)[C@H](CN(C)C)O3)cc1OC | 85.6 | 28.9* | -1.0
Cc1ccccc1S(=O)(=O)NCC[C@H]1CC[C@H](NC(=O)C2CCCCC2)[C@H](CO)O1 | 10.0 | 82.5* | 88.3*
C[C@@H]1CN([C@H](C)CO)C(=O)c2cc(N(C)C)ccc2O[C@@H](C)CCCCO[C@H]1CN(C)S(C)(=O)=O | 21.9 | 10.1 | nt
O=C(Nc1ccccc1)N1CCCCN2[C@H](CO)[C@@H](c3ccc(C#CC4CC4)cc3)[C@@H]2C1 | 85.8 | 0.4 | nt
COc1ccc2c(c1OC)OC[C@@H](c1ccc(OC)c(OC)c1OC)C2 | nt | nt | -1.4
COC(=O)c1ccc(C)c(NC(=O)CN(c2ccc(Cl)c(Cl)c2)S(C)(=O)=O)c1 | nt | nt | 0.1
COCC(=O)N(C)C[C@H]1Oc2ncc(C#CC3(O)CCCC3)cc2C(=O)N([C@@H](C)CO)C[C@H]1C | 30.4 | 30.9* | 12.6
SMILES | Tcruzi prolif | KDM4C inh | IDH1 R132H inh
CCC(=O)N1CCCCN2[C@H](C1)[C@@H](c1ccc(-c3cccc(C#N)c3)cc1)[C@@H]2CO | 6.7 | -1.2 | nt
C[C@H](CO)N1C[C@H](C)[C@@H](CN(C)C(=O)c2ccccn2)Oc2ncc(Br)cc2C1=O | nt | 25.8* | 8.0
Cc1ccc(C)c(NC(=O)C2CN(S(=O)(=O)c3ccccc3)CCN2S(=O)(=O)c2ccccc2)c1 (stereo unspecified) | nt | nt | -0.2
CN(C)c1ccc2c(c1)[C@@H]1C[C@@H](CC(=O)NCc3ccccn3)O[C@@H](CO)[C@@H]1O2 | -11.2 | 28.2* | -10.2
O=C(CCc1nc(-c2ccccc2F)no1)Nc1ccccc1Cl | nt | nt | 0.3
C[C@H]1CCCCO[C@@H](CN(C)Cc2ccncc2)[C@@H](C)CN([C@@H](C)CO)C(=O)c2cc(NC(=O)Nc3cccc4ccccc34)ccc2O1 | 99.3* | 1.2 | -4.6
N#Cc1ccc(-c2ccc([C@@H]3[C@H](CO)N4CCCCN(C(=O)Nc5ccc(F)cc5)C[C@@H]34)cc2)cc1 | 49.8 | -1.4 | nt
CCC(=O)N1CCCCN2[C@H](CO)[C@@H](c3ccc(C#Cc4cccnc4)cc3)[C@@H]2C1 | 43.5 | -1.3 | nt
C[C@@H]1CCCCO[C@@H](CN(C)Cc2ccc(Cl)c(Cl)c2)[C@H](C)CN([C@H](C)CO)C(=O)c2cc(NC(=O)Nc3ccccc3)ccc2O1 | 72.9 | -0.8 | nt
CN(C)C(=O)C[C@H]1C[C@@H]2c3cc(N(C)C)ccc3O[C@@H]2[C@@H](CO)O1 | -10.5 | 33.5* | -13.2
NCCCN(Cc1ccco1)C1CCCC1 | nt | nt | 0.5
CO[C@H](CN(C)S(=O)(=O)c1cccc(Cl)c1)[C@@H](C)CN([C@@H](C)CO)S(=O)(=O)c1ccc(Cl)cc1 | 90.7 | 1.0 | -0.3
COc1ccc(CN(C)C[C@@H]2Oc3ccc(NC(=O)C4CCCCC4)cc3CC(=O)N([C@@H](C)CO)C[C@H]2C)cc1 | 55.2 | 84.7* | 106.1*
Cc1ccn2cc(-c3cccc(NS(=O)(=O)c4cc([N+](=O)[O-])ccc4C)c3)nc2c1 | nt | nt | -1.0
Cc1nn(C)c(C)c1NC(=O)CSc1nnc(-c2cccc(Br)c2)n1-c1ccccc1 | nt | nt | 0.3
COc1ccc(S(=O)(=O)Nc2ccc3c(c2)CC(=O)N([C@H](C)CO)C[C@H](C)[C@@H](CN(C)S(=O)(=O)c2ccc(F)cc2)O3)cc1 | 8.9 | 27.1* | -3.5
CS(=O)(=O)N(CC(=O)Nc1ccc(Cl)cc1)c1cccc([N+](=O)[O-])c1 | nt | nt | 0.0
C[C@@H]1CCCCO[C@H](CN(C)Cc2ccccc2)[C@H](C)CN([C@@H](C)CO)C(=O)c2cc(NC(=O)c3ccccc3)ccc2O1 | 54.5 | 0.5 | nt
COC(=O)c1cc(NC(=O)COc2ccc(I)cc2)cc(C(=O)OC)c1 | nt | nt | 0.3
COc1ccc(C(=O)CSc2nnc(-c3ccc([N+](=O)[O-])cc3)o2)cc1 | nt | nt | 0.1
C[C@@H]1CCCCO[C@@H](CN(C)C(=O)Nc2ccc(C(F)(F)F)cc2)[C@H](C)CN([C@H](C)CO)C(=O)c2cc(NC(=O)Nc3ccc(F)cc3)ccc2O1 | 94.6 | -0.7 | -0.7

Assay outcomes as filed in PubChem.
